Laboratory results published in ChEMBL document CHEMBL3813684, “A Prospective Virtual Screening Study: Enriching Hit Rates and Designing Focus Libraries To Find Inhibitors of PI3Kδ and PI3Kγ” (J Med Chem, 2016).

Biological target: Phosphatidylinositol 4,5-bisphosphate 3-kinase catalytic subunit gamma isoform (Homo sapiens, UniProt P48736)
Experiment: Inhibition of human PI3Kgamma using PIP2 as substrate by HTRF assay in presence of biotin-PIP3
Summary of the method: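 HTRF enzyme assay: PI3Kγ added to mix of ATP, MgCl2 and PIP2 substrate (apparent Km 200 µM ATP, 15 µM PIP2). PIP3 product read by displacement of biotin-PIP3 from Eu-anti-GST antibody/GST-GRP1 PH domain/biotin-PIP3/streptavidin-APC complex. Primary screen at 10 µM, hits >2 SD from mean; confirmation in triplicate at 10 µM; dose response as pIC50.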

Sequence of Phosphatidylinositol 4,5-bisphosphate 3-kinase catalytic subunit gamma isoform (P48736 whole entry, canonical isoform): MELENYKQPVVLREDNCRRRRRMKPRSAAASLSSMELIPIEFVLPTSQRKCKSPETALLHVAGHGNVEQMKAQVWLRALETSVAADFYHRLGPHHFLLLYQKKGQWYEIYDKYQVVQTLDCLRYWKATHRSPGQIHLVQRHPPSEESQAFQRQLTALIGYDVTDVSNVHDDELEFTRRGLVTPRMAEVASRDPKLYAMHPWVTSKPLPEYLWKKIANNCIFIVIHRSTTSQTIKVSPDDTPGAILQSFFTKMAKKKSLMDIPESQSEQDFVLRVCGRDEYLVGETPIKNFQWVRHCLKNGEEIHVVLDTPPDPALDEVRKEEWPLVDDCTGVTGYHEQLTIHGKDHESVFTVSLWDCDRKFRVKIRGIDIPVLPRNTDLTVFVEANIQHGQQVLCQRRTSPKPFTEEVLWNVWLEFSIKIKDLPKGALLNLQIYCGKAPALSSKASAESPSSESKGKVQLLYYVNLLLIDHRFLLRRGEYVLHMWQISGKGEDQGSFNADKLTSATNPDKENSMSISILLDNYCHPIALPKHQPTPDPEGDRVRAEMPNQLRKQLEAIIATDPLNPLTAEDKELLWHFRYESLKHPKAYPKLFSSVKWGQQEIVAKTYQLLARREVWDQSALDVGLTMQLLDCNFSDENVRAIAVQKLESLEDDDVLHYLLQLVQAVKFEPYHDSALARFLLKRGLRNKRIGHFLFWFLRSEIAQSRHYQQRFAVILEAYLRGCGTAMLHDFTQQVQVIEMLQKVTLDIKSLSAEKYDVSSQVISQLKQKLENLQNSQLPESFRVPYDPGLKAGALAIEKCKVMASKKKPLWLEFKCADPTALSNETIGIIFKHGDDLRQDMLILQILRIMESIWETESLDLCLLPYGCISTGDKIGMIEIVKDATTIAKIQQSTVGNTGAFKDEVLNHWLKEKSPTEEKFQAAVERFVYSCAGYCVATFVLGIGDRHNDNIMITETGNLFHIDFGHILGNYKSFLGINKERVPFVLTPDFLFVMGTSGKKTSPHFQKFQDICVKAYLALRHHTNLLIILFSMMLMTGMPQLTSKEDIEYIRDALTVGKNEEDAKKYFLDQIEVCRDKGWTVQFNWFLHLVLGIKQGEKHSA

Compound | IC50
COc1cc(-c2cnn3ccc(Nc4ccc(C(C)C)cc4)nc23)ccc1O | 2.4 µM
FC(F)(F)c1cc(Nc2nc3ccccc3s2)cc(C(F)(F)F)c1 | 5.5 µM
COc1cc(Nc2ccn3ncc(-c4cccc(C(N)=O)c4)c3n2)cc(OC)c1OC | 6.17 µM
COc1cc(-c2cnc3ccc(NCc4ccco4)nn23)ccc1O | 6.92 µM
COc1cncc(-c2cnn3ccc(NC4CCC(O)CC4)nc23)c1 (stereo unspecified) | 5.75 µM

Biological target: PI3-kinase p110-delta/p85-alpha (Homo sapiens, UniProt O00329)
Experiment: Inhibition of human full length recombinant His-tagged PIK3CD/PIK3R1 expressed in baculovirus expression system after 60 mins by LanthaScreen Eu binding assay in presence of kinase tracer 314
Summary of the method: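 Binding displacement in 50 mM HEPES pH 7.5, 10 mM MgCl2, 1 mM EGTA, 0.01% Brij-35. Enzyme 0.5 nM with Eu-anti-GST antibody 2 nM added to pre-spotted compound, then tracer 314 10 nM (all final). Controls omit enzyme. 60 min at room temperature; TR-FRET read at excitation 320 nm, emission 615/665 nm. Results as pIC50.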

Sequence of PI3-kinase p110-delta/p85-alpha (P27986 whole entry): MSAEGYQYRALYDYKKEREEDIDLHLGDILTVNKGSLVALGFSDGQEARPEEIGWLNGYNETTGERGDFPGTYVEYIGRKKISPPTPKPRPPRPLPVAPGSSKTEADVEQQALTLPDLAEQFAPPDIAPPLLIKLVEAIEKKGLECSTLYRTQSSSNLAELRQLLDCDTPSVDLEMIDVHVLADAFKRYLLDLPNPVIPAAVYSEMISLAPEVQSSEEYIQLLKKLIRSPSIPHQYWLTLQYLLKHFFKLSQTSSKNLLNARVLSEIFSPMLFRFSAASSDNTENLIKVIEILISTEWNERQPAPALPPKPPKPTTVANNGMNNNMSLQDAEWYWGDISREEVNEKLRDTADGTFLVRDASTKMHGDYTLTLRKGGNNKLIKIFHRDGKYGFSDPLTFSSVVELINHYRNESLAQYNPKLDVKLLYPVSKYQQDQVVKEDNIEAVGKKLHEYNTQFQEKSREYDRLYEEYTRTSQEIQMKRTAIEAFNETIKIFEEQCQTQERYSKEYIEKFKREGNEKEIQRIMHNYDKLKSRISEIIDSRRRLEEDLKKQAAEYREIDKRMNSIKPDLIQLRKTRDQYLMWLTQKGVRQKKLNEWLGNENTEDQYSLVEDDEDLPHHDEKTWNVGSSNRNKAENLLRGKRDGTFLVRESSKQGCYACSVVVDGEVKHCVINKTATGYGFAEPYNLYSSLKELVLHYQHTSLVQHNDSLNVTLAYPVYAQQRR
Sequence of PI3-kinase p110-delta/p85-alpha (O00329 whole entry): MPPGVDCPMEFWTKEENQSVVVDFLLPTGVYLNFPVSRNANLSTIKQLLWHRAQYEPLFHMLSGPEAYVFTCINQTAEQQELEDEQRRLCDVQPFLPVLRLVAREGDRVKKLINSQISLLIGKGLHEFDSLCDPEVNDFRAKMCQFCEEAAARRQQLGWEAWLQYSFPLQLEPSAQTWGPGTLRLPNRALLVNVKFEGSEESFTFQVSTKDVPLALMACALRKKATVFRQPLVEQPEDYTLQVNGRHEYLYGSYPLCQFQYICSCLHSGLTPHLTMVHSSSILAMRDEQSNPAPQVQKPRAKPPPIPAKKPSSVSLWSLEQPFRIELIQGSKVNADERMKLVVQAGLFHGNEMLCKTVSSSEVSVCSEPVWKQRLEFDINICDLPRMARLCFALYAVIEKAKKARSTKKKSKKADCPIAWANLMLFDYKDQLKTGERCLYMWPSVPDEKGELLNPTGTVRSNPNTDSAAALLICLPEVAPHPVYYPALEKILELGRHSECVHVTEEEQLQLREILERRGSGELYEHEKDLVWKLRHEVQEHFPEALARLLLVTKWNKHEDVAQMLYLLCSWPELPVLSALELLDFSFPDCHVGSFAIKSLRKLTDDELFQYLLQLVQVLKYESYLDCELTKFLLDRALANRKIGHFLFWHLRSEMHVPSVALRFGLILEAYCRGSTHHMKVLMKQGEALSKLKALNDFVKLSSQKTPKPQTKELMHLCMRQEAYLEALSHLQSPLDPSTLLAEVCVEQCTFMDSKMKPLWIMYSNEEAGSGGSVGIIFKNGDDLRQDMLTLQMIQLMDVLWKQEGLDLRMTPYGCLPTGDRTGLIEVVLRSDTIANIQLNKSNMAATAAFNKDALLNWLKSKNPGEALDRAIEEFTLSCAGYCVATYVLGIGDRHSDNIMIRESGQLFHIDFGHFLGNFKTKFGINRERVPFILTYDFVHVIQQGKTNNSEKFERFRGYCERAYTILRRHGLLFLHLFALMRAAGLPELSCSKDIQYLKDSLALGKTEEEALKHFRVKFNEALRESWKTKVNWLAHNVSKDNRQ

Compound | IC50
CN(Cc1ccccc1)c1ncnc2ccc(Br)cc12 | 6.92 µM
Cc1nc2ccc(Cl)cn2c1-c1ccnc(N)n1 | 2.57 µM
Cn1ccc2cc(-c3cnc4cnc(-c5cccc(C(N)=O)c5)cn34)ccc21 | 0.427 µM
O=C(C1CC=CCC1)N1CCCC(c2n[nH]c3ncccc23)C1 (stereo unspecified) | 8.51 µM
c1ccc(CSc2nc(N3CCOCC3)c3sccc3n2)cc1 | 3.8 µM
c1cncc(CCNc2ccc3ncc(-c4cc5ccccc5s4)n3n2)c1 | 6.46 µM
NC(=O)c1nc(-c2ccc3ncccc3c2)nc2c1[nH]c(=O)n2CCc1ccccc1 | 2.45 µM
Clc1ccc2ncnc(NCCCc3ccccc3)c2c1 | 3.16 µM
Clc1ccc2ncnc(NCCOc3ccccc3)c2c1 | 5.5 µM
CN1CCC(NCc2ccc(Nc3ncc4cnn([C@H]5C[C@@H]6CC[C@H]5C6)c4n3)cc2)CC1 | 0.339 µM
Cc1nn(-c2ccccc2)c2c1-c1nc(N)ncc1CC2 | 8.13 µM
